According to ChEMBL document CHEMBL1143109, “Discovery of novel orally active ureido NPY Y5 receptor antagonists” (Bioorg Med Chem Lett, 2008):

test system: Rattus norvegicus; test: Blockade of D-Trp[34]-NPY-induced food intake in po dosed rat; assay type: functional; conditions: not given

| SMILES | ED50 |
| --- | --- |
| CN(C(=O)Nc1ccc(-c2cc(F)cc(F)c2)cc1)C1CCN(S(C)(=O)=O)CC1 | 0.4 mg/kg |

molecular target: T1, Neuropeptide Y receptor type 5 (Rattus norvegicus) (UniProt Q63634); test: Antagonist activity at rat NPY Y5 receptor expressed in HEK293 cells assessed as inhibition of forskolin-stimulated cAMP production; assay type: functional, cell-based; conditions: not given
T1 sequence (whole entry): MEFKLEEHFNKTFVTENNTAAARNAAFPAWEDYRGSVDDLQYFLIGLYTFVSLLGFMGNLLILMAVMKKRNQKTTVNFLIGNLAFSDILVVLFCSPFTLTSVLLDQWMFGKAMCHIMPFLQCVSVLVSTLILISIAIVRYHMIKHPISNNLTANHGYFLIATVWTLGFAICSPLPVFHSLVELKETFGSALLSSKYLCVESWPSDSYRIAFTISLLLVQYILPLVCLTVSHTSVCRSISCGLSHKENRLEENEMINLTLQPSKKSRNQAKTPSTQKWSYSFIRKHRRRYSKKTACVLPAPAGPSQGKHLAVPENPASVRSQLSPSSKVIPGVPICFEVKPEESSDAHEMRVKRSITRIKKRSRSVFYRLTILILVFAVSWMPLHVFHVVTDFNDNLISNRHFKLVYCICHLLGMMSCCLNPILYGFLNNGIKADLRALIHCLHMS
Summary of the method: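 HEK293 cells expressing rat NPY Y5 receptor. Functional antagonism measured as the ability to overcome NPY inhibition of forskolin-stimulated cAMP production; reported as Kb.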

| Kb | SMILES |
| --- | --- |
| 0.4 nM | CN(C(=O)Nc1ccc(-c2cc(F)cc(F)c2)cc1)C1CCN(S(C)(=O)=O)CC1 |

molecular target: Neuropeptide Y receptor type 5 (Homo sapiens, UniProt Q15761); test: Displacement of [125]PYY from human chimeric NPY Y5 receptor expressed in CHOK1 cells; assay type: cell-based; conditions: cho-k1
Sequence (Q15761 whole entry, looked up): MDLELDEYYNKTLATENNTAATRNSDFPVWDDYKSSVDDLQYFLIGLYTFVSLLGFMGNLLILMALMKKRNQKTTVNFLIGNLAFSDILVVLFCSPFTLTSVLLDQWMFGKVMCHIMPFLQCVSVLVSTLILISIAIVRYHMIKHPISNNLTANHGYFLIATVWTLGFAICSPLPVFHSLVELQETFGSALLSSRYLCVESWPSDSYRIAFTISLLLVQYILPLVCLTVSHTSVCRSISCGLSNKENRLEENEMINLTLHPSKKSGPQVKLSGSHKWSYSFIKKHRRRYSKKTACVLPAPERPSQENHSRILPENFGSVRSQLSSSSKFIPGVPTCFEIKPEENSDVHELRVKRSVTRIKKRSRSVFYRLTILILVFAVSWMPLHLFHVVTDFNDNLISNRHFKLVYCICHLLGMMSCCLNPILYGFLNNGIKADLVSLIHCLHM
Summary of the method: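 Binding to human chimeric Y5 receptor expressed in CHO-K1 cells; Ki values are the average of two determinations.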

| SMILES | Ki |
| --- | --- |
| CN(C(=O)NC1CCN(c2ccc(F)c(F)c2)CC1)C1CCN(S(C)(=O)=O)CC1 | 312 nM |
| CC(=O)N1CCC(N(C)C(=O)N[C@H]2CC[C@@H](c3ccccc3)CC2)CC1 | > 1000 nM |
| CN(C(=O)NC1CCN(c2ccccc2F)CC1)C1CCN(S(C)(=O)=O)CC1 | 88 nM |
| CC(=O)N1CCC(N(C)C(=O)NC2CCN(c3cc(F)cc(F)c3)CC2)CC1 | 7.4 nM |
| CN(C(=O)NC1CCN(c2ccc(Cl)cc2)CC1)C1CCN(S(C)(=O)=O)CC1 | 130 nM |
| CC(=O)N1CCC(N(C)C(=O)N[C@H]2CC[C@H](c3ccccc3)CC2)CC1 | 59 nM |
| CC(=O)c1cccc(N2CCC(NC(=O)N(C)C3CCN(S(C)(=O)=O)CC3)CC2)c1 | 164 nM |
| CCC(=O)N1CCC(N(C)C(=O)NC2CCN(c3cc(F)cc(F)c3)CC2)CC1 | 6.3 nM |
| CN(C(=O)NC1CCN(c2cccc(Cl)c2)CC1)C1CCN(S(C)(=O)=O)CC1 | 13 nM |
| CN(C(=O)NC1CCN(c2ccc(Cl)c(Cl)c2)CC1)C1CCN(S(C)(=O)=O)CC1 | 48 nM |
| CN(C(=O)NC1CCN(c2cccnc2)CC1)C1CCN(S(C)(=O)=O)CC1 | 405 nM |
| CN(C(=O)NC1CCN(c2ccc(F)cc2)CC1)C1CCN(S(C)(=O)=O)CC1 | 799 nM |
| CN(C(=O)NC1CCN(c2ccccc2)CC1)C1CCN(S(C)(=O)=O)CC1 | 303 nM |
| Cc1cccc(N2CCC(NC(=O)N(C)C3CCN(S(C)(=O)=O)CC3)CC2)c1 | 20 nM |
| CN(C(=O)N[C@H]1CC[C@H](c2ccccc2)CC1)C1CCN(S(C)(=O)=O)CC1 | 52 nM |
| Cc1ccccc1N1CCC(NC(=O)N(C)C2CCN(S(C)(=O)=O)CC2)CC1 | 52 nM |
| CN(C(=O)NC1CCN(c2cccc(F)c2)CC1)C1CCN(S(C)(=O)=O)CC1 | 35 nM |
| CN(C(=O)NC1CCN(c2ccc(F)c(Cl)c2)CC1)C1CCN(S(C)(=O)=O)CC1 | 160 nM |
| CN(C(=O)NC1CCN(c2cccc(C#N)c2)CC1)C1CCN(S(C)(=O)=O)CC1 | 27 nM |
| COc1cccc(N2CCC(NC(=O)N(C)C3CCN(S(C)(=O)=O)CC3)CC2)c1 | 311 nM |
| CN(C(=O)NC1CCN(c2cccc(Br)c2)CC1)C1CCN(S(C)(=O)=O)CC1 | 8.8 nM |
| CN(C(=O)N[C@H]1CC[C@@H](c2ccccc2)CC1)C1CCN(S(C)(=O)=O)CC1 | 500 nM |
| CN(C(=O)NC1CCN(c2ccc(Br)cc2)CC1)C1CCN(S(C)(=O)=O)CC1 | 819 nM |
| CCCC(=O)N1CCC(N(C)C(=O)NC2CCN(c3cc(F)cc(F)c3)CC2)CC1 | 5.9 nM |

These reach a lower Ki. Values come first.

| Ki | SMILES |
| --- | --- |
| 3.4 nM | CCCS(=O)(=O)N1CCC(N(C)C(=O)NC2CCN(c3cc(F)cc(F)c3)CC2)CC1 |
| 3.2 nM | CC(C)S(=O)(=O)N1CCC(N(C)C(=O)NC2CCN(c3cc(F)cc(F)c3)CC2)CC1 |
| 3.2 nM | CN(C(=O)NC1CCN(c2cc(F)cc(F)c2)CC1)C1CCN(S(C)(=O)=O)CC1 |
| 2.8 nM | CCS(=O)(=O)N1CCC(N(C)C(=O)NC2CCN(c3cc(F)cc(F)c3)CC2)CC1 |
| 2.6 nM | CC(C)C(=O)N1CCC(N(C)C(=O)NC2CCN(c3cc(F)cc(F)c3)CC2)CC1 |
| 2.4 nM | CCCC(=O)N1CCC(N(C)C(=O)N[C@H]2CC[C@H](c3cc(F)cc(F)c3)CC2)CC1 (stereo in doubt; 21h) |
| 2 nM | CCCC(=O)N1CCC(N(C)C(=O)N[C@H]2CC[C@H](c3cc(F)cc(F)c3)CC2)CC1 (stereo in doubt; 21e) |
| 1.5 nM | CCC(=O)N1CCC(N(C)C(=O)N[C@H]2CC[C@H](c3cc(F)cc(F)c3)CC2)CC1 |
| 1.2 nM | CN(C(=O)N[C@H]1CC[C@H](c2cc(F)cc(F)c2)CC1)C1CCN(S(C)(=O)=O)CC1 |
| 1.1 nM | CN(C(=O)NC1CCN(c2cc(Cl)cc(Cl)c2)CC1)C1CCN(S(C)(=O)=O)CC1 |
| 0.75 nM | CCS(=O)(=O)N1CCC(N(C)C(=O)N[C@H]2CC[C@H](c3cc(F)cc(F)c3)CC2)CC1 |
| 0.4 nM | CN(C(=O)Nc1ccc(-c2cc(F)cc(F)c2)cc1)C1CCN(S(C)(=O)=O)CC1 |
